Only a selection was taken, and hits are over-represented in it overall.
HSF1 activator = HSF-1 activators, primary screen, NIH3T3-HGL cells, MG132 stress, luminescence, single point; NIH3T3-HGL HSF-1 luciferase reporter, 8 h; 100% = twice DMSO control signal; activation, % at 9 µM; hit rate 1.7% among 300,000; AID 504408, 2011;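 active = mean replicate activation of at least 50% with a set share of replicates each reaching 50%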;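 note: 0% = median of the neutral control wells and 100% = twice that signal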
HSF1 inh = HSF1 inhibitors in luciferase reporter cells, primary screen, cell-based, NIH3T3, luminescence; NIH3T3-HGL HSE-luciferase, MG132-induced, luminescence 8 h; active compounds read low; activity change, negative = inhibition, % at 7.5 µM (by protocol); AID 2098, 2009; hit rate 0.77% among 300,000;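 active = more than half of replicate wells show activity change below -50%, luminescence cut by over half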;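 note: luciferase reports HSF-1 transcriptional activity via heat shock element; 0% = median of DMSO wells and -100% = zero luminescence signal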
Hsp70 activator = Hsp70 transcriptional activators, primary screen, cell-based, HeLa, Hsp70 promoter luciferase, luminescence, 10 µM | HeLa Hsp70 promoter luciferase reporter; scaled: vehicle 0, proteasome-inhibitor control 100% | hit rate 0.04% among 200,000 | activation, % at 10 µM | AID 1203, 2008;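 active = activation above the mean across all tested compounds plus 3 SD, cutoff set per campaign, cut at about 5.5% in these data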;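 note: 100% = MG132 at 30 µM as the positive control and 0% = DMSO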
T cruzi inh = inhibitors of intracellular T. cruzi growth, primary screen, luminescence, NIH3T3 host cells; T. cruzi beta-gal in NIH3T3, 90 h; inhibition, % (test concentration not listed); hit rate 1.4% among 300,000; AID 1885, 2009;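 active = mean inhibition across valid replicates above about 55%, limit read from the data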;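 note: signal also drops with host cell toxicity which is not excluded here; 0% = plate median of DMSO wells and 100% = zero luminescence signal; higher percent means less beta-gal luminescence so fewer parasites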
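System: NIH/3T3 fibroblasts plus reporter T. cruzi. Medium: DMEM plus 2% FBS. Probe or stimulus: 5000 reporter trypomastigotes per well. Compound: single 50 nL compound addition per well in DMSO. Incubation: co-culture of at least 90 h after 3 h attachment. Detection: GalScreen β-gal luminescence, detergent lysis, 60 min. Evaluation: parasite load inhibition, %.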
L major viab = Leishmania major promastigote growth inhibition, primary screen; hit rate 9% among 200,000; Leishmania major promastigotes, resazurin fluorescence viability; inhibition, % at 10 µM; in the data active = inhibition above about 50%;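 note: promastigotes grown with compound for 44 hours at 28 °C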
An asterisk follows results filed as active; nt = no result shown.

SMILES	HSF1 activator	HSF1 inh	Hsp70 activator	T cruzi inh	L major viab
CCN(CC)CCCNc1ccc(-c2nnc(-c3ccc(OCC(C)C)cc3)o2)cn1	-12	-14	nt	55*	nt
COc1ccc(N(CC(=O)N2CCC(Cc3ccccc3)CC2)S(C)(=O)=O)cc1	10	-5	0	-3	-4
COc1ccc(CN(CC(=O)NCCc2ccccc2)C(=O)CCC(=O)Nc2ccccn2)cc1	-7	-3	nt	7	nt
O=C(C1=C[C@@H](c2csc3ccccc23)C[C@@H](OCc2ccc(CO)cc2)O1)N1CCN(Cc2ccccc2)CC1	15	4	0	68*	51*
NCC12CC3CC(C1)CC(c1ccc(Br)cc1)(C3)C2	-12	1	nt	25	nt
Cc1nn(C)cc1S(=O)(=O)Nc1ccc2c(c1)OCCO2	-69	-63*	0	0	-7
Cn1cc(C(=O)N/N=C/C(Br)=C\c2ccccc2)ccc1=O	87*	65	0	-27	80*
Cc1ccc(S(=O)(=O)c2cc3ccccc3oc2=O)cc1	7	7	0	-5	-2
COCC1CCN(Cc2c(C(=O)N3CCN(C4CCCCC4)CC3)nc3ccccn23)C1 (configuration not stated)	6	1	nt	28	nt
COc1ccc(N2CCN(C(=O)c3cccc(Br)c3)CC2)c([N+](=O)[O-])c1	-55	-45	0	3	8
Cc1ccc(C(=O)Nc2nc3n(n2)C(c2ccccc2)CC(=O)N3)cc1 (configuration not stated)	-1	-8	nt	-1	nt
COc1cccc(N2C(=NC(=O)CCc3ccccc3)SC3CS(=O)(=O)CC32)c1 (configuration not stated)	-2	3	nt	-2	nt
FC(F)(F)c1cc(-c2ccccn2)nc2cc(-c3ccccc3)nn12	6	-5	nt	0	nt
COc1ccc(-c2cc(=O)oc3c(C)c(O)ccc23)cc1	-29	-32	nt	-24	nt
NC(=O)/C(=C\c1ccccc1)NC(=O)/C=C/c1ccccc1	-6	-1	0	-13	-8
O=C(CSc1nnc(-c2ccncc2)n1Cc1ccccc1)NCCc1ccccc1	6	-1	0	16	4
CCOc1ccc(/C=N/NC(=O)c2[nH]ncc2Br)c(O)c1	46	15	0	55*	99*
CCOc1ccc(S(=O)(=O)N2CCN(Cc3ccc4c(c3)OCO4)CC2)cc1C	1	0	nt	-24	nt
Cc1noc(C)c1S(=O)(=O)N1CCCC(C(=O)N2CCN(C3CCCCC3)CC2)C1 (configuration not stated)	-4	-4	0	16	93*
S=C(NCc1ccccc1)Nc1cccc2ccccc12	25	2	nt	1	nt
CCOC(=O)c1cnc(-n2nc(C)cc2C)nc1NNc1nc(-c2ccccc2)cc(-c2ccccc2)n1	-8	-4	0	48	100*
CSc1nc(=S)n(-c2ccc([N+](=O)[O-])cc2)c(C)c1C(C)=O	15	-6	nt	-4	nt
CC(C)(C)c1cc(CCC(=O)NNC(=S)NC(=O)c2ccccc2)cc(C(C)(C)C)c1O	20	14	0	59*	97*
Cc1ccc2c(N)c(C(=O)N(c3ccccc3)c3ccccc3)sc2n1	-54	-47	0	67*	26
Oc1ccccc1C1NN=C(c2ccccc2)S1 (configuration not stated)	81*	71	nt	-18	nt
SMILES	HSF1 activator	HSF1 inh	Hsp70 activator	T cruzi inh	L major viab
CN=C(Nc1cccc(Cl)c1)SC1CC(=O)N(c2ccc(OC)cc2)C1=O (configuration not stated)	27	0	0	19	44
CC(/C=C1\SC(=S)N(CCC(=O)Nc2ccccc2O)C1=O)=C\c1ccccc1	-69	-69*	nt	-14	nt
Cc1cc(C)c2c(c1)/C(=N/NS(=O)(=O)c1ccccc1)CCC2	-15	-5	0	-4	-4
CCC(C)NS(=O)(=O)c1ccc(S(=O)(=O)N(CC(=O)Nc2ccccc2)CC2CCCO2)cc1 (configuration not stated)	7	7	0	13	60*
COc1ccc(S(=O)(=O)N/N=C(/C)c2ccncc2)cc1	-7	-2	nt	1	nt
CCN(CC)CCCNC(=O)c1ccc2c(SCC(=O)O)c3c(nc2c1)CCC3	nt	nt	0	0	-7
CNC(=S)N1N=C(c2ccc(C)cc2)CC1c1cc(OC)ccc1OC (configuration not stated)	25	7	0	33	53*
CNC(=O)COC(=O)[C@@H](Nc1ccc(S(=O)(=O)N2CCOCC2)cc1[N+](=O)[O-])C(C)C	1	-1	0	0	55*
Cc1[nH]c2ccccc2c1C(=O)CSc1n[nH]c(N)n1	9	-4	0	-8	-5
COc1ccc(C(=O)c2ccc(Br)cc2)c2ccccc12	-34	-15	nt	0	nt
CCOC(=O)C1CCN(c2c(C(=O)c3ccccc3)cnc3ccc(CC)cc23)CC1	3	0	0	0	55*
O=C(/C=C/c1ccccc1)N1CCN(CCN2C(=O)c3cccc4cccc(c34)C2=O)CC1	3	-1	0	34	100*
CCN(CC)CCN1C(=O)C2C(C(=O)Nc3ccc(C(C)C)cc3)C3C=CC2(O3)C1C(=O)NC1CCCCC1 (configuration not stated)	-6	-3	nt	9	nt
N#Cc1ccc(C(CC(=O)O)N2Cc3ccccc3C2=O)cc1 (configuration not stated)	9	-9	nt	1	nt
COC(=O)C1C(=O)c2c([nH]c(C(=O)OC3CCCCC3)c2C)CC1C (configuration not stated)	68*	28	0	-8	-4
C/C(=N\NC(=O)c1ccc(Cn2cc(Br)cn2)o1)c1cccc(NC(=O)C(C)C)c1	-7	-3	0	1	90*
Cn1c2ccccc2c2cc([N+](=O)[O-])ccc21	17	-6	nt	12	nt
CCN1CCN(CCOc2ccccc2-c2ccccc2)CC1	7	-9	0	-7	91*
CCOC(=O)c1sc2nc(C)nc(SCC(=O)NC(C)CCc3ccccc3)c2c1C (configuration not stated)	4	-1	0	-3	96*
CC1CCN(CCCOc2ccc(Cl)cc2Br)CC1	-3	3	0	16	87*
Cc1ccccc1N/N=C1\CCCNC1=O	-17	-11	0	3	-7
Cc1ccc(-n2ncc3ccccc3c2=O)cc1Cl	88*	75	0	-18	-2
O=C(NNC(=S)Nc1ccc(Cl)c(Cl)c1)c1ccccn1	3	9	0	62*	96*
COc1ccc2nc(NC(=O)C(NS(=O)(=O)c3cccs3)C(C)C)sc2c1 (configuration not stated)	15	8	0	-33	89*
CN(C)c1ccc(P(=O)(Nc2cccc(C(F)(F)F)c2)N2CCOCC2)c(NC(=O)c2cccs2)c1 (configuration not stated)	26	7	0	10	59*
OC(COc1cccc2ccccc12)CN1CCCC1 (configuration not stated)	1	0	0	14	100*
